One experiment relates to A2780. Briefly: In vitro cytotoxicity against the paclitaxel sensitive […]. The format is functional, cell-based. To be noted: Homo sapiens.
A further experiment deals with HCT-116. Description: In vitro cytotoxicity against the paclitaxel sensitive human colon carcinoma cell line HCT116. It counts as functional, cell-based. The essentials: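 HCT116 cells exposed to compound for 72 h. Viability read by MTS assay and IC50 derived from it.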
For the next experiment, the species on record is Homo sapiens. Description: Compound was evaluated for the inhibition of tubulin polymerization. The format is functional. The procedure, abridged: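 Tubulin polymerization followed by optical density. The value is the compound concentration giving a change of 0.01 OD/h, divided by the corresponding concentration of paclitaxel.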
A short description of experiment [1]: Compound was evaluated for the median survival time of compound treated mice to that of median survival time of the control mice at a dose of 200 mg/kg/injection. It counts as functional. The procedure, abridged:
(§1)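 Balb/c × DBA/2 F1 hybrid mice implanted intraperitoneally with a 2% (w/v) brei of M109 lung carcinoma. Treatment was by intraperitoneal injection on days 5 and 8 post-implant. Survival was followed daily to about 75–90 days, with an untreated control group in each experiment. %T/C = median survival of treated mice / median survival of controls × 100.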

Experiment [2] is described as follows: Compound was evaluated for the ratio of HCT/mdr cell line to that of IC50 of HCT116 cell line. The format is functional, HCT-116. The essentials: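 Resistance ratio: IC50 in the HCT116/mdr line divided by the IC50 in parental HCT116.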
The nature of experiment [3]: Compound was evaluated for the ratio of IC50 of A2780/tub cell line to that of IC50 of A2780 cell line. The format is functional. The procedure, abridged:
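Resistance ratio: IC50 in the A2780/tub line divided by the IC50 in parental A2780.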

The nature of experiment [4]: Compound was evaluated for the median survival time of compound treated mice to that of median survival time of the control mice at a dose of 100 mg/kg/injection. It counts as functional. The essentials: as §1
A short description of experiment [5]: Compound was evaluated for the median survival time of compound treated mice to that of median survival time of the control mice at a dose of 120 mg/kg/injection.

As to `CC(=O)O[C@H]1[C@@H]2CO[C@@H]2[C@@H]2OCOCCOCO[C@H]3C(=O)[C@@]2(C)[C@@H]1[C@H](OC(=O)c1ccccc1)[C@]1(O)C[C@H](OC(=O)[C@H](O)[C@@H](NC(=O)c2ccccc2)c2ccccc2)C(C)=C3C1(C)C`, the IC50 was 2.6 nM in the experiment with A2780 and 3 nM in the experiment on HCT-116. For the same compound, the Tubulin in the experiment filed under Homo sapiens is listed as 1.49. Besides, in experiment [1], the T/C was 174%. For the same compound, the R/S ratio was determined as 10 in experiment [2] and 15 in experiment [3].

For `CC(=O)O[C@H]1[C@@H]2CO[C@@H]2[C@@H]2OCOCCOC(=O)O[C@H]3C(=O)[C@@]2(C)[C@@H]1[C@H](OC(=O)c1ccccc1)[C@]1(O)C[C@H](OC(=O)[C@H](O)[C@@H](NC(=O)c2ccccc2)c2ccccc2)C(C)=C3C1(C)C`, the results for the half-inhibitory concentration (IC50) with A2780 and in the experiment with HCT-116 were 2.1 nM and 1.9 nM, respectively. Besides, the Tubulin in the experiment listed under Homo sapiens came out at 0.73. Also, the R/S ratio in experiment [2] is 31; in experiment [3], 32.

Turning to `CC(=O)O[C@H]1[C@@H]2CO[C@@H]2[C@@H]2OCOCCOCO[C@H]3C(=O)[C@@]2(C)[C@@H]1[C@H](OC(=O)c1ccccc1)[C@]1(O)C[C@H](OC(=O)[C@H](O)[C@@H](NC(=O)OC(C)(C)C)c2ccccc2)C(C)=C3C1(C)C`, the half-maximal inhibitory concentration (IC50) with A2780 stood at 18.5 nM; with HCT-116, 0.8 nM. This compound also gave a Tubulin in the experiment filed under Homo sapiens of 0.67. The compound also yielded a T/C in experiment [4] of 190%. Besides, the R/S ratio in experiment [2] is recorded as 12; in experiment [3] it was 6.

Take `CC(=O)O[C@H]1[C@@H]2CO[C@@H]2[C@@H]2OCOCC(C)(C)COCO[C@H]3C(=O)[C@@]2(C)[C@@H]1[C@H](OC(=O)c1ccccc1)[C@]1(O)C[C@H](OC(=O)[C@H](O)[C@@H](NC(=O)c2ccccc2)c2ccccc2)C(C)=C3C1(C)C`: the IC50 amounted to 18 nM in the experiment with A2780 and 17.2 nM in the experiment with HCT-116. The compound further had a Tubulin in the experiment listed under Homo sapiens of 2.87. Also, the results for the R/S ratio in experiment [2] and in experiment [3] were 11 and 23, respectively. This compound also returned a T/C in experiment [5] of 118%.

By IC50 is commonly meant the point on the concentration scale where inhibition reaches its midpoint. Read a low IC50 as greater potency. A word on the T/C: it is the ratio of treated to control.

(Values after ChEMBL document CHEMBL1146735, “Synthesis and biological activity of macrocyclic taxane analogues” (Bioorg Med Chem Lett, 2004).)
